Laboratory results as given in ChEMBL document CHEMBL1153892 (Bioorg Med Chem, 2009).
Active and inactive are the calls of the source. The calls are words filed in the database; no cut-off is given here.

Experiments:
[1] = molecular target: T1, Dual specificity protein phosphatase 1 (Mus musculus, UniProt P28563); assay: Inhibition of histidine-tagged mouse MKP1 catalytic domain expressed in […]
T1 sequence (P28563 whole entry): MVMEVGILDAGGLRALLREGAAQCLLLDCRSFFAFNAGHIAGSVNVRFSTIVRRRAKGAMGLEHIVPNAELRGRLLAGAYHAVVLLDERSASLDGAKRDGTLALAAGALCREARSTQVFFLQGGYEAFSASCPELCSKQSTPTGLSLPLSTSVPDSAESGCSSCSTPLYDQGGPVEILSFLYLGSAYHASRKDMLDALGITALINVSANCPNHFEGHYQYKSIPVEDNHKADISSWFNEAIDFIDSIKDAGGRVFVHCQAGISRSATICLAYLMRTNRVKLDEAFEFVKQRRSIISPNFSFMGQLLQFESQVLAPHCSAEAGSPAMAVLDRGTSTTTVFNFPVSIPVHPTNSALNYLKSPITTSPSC

[2] = molecular target: T2, M-phase inducer phosphatase 2 (Homo sapiens, UniProt P30305); assay: Inhibition of histidine-tagged human recombinant Cdc25B catalytic domain expressed in Escherichia coli
T2 sequence (P30305 whole entry): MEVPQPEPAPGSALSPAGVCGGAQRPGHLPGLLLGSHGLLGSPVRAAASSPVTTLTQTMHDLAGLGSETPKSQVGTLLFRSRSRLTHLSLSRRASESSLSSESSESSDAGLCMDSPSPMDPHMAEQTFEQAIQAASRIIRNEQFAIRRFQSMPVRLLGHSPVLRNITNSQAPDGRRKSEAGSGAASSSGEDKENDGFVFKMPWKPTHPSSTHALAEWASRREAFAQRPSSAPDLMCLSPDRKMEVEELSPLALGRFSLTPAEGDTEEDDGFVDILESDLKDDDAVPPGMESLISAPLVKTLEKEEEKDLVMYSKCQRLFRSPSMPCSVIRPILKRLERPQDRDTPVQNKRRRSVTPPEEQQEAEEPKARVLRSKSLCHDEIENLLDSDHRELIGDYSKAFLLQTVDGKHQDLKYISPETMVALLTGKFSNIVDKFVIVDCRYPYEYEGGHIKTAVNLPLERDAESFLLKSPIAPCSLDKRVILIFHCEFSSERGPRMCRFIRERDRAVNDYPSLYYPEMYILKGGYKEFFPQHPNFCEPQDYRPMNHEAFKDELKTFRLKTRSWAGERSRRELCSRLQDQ

[3] = molecular target: T3, Dual specificity protein phosphatase 6 (Rattus norvegicus, UniProt Q64346); assay: Inhibition of histidine-tagged rat recombinant MKP3 catalytic domain expressed in Escherichia coli BL21(DE3)
T3 sequence (Q64346 whole entry): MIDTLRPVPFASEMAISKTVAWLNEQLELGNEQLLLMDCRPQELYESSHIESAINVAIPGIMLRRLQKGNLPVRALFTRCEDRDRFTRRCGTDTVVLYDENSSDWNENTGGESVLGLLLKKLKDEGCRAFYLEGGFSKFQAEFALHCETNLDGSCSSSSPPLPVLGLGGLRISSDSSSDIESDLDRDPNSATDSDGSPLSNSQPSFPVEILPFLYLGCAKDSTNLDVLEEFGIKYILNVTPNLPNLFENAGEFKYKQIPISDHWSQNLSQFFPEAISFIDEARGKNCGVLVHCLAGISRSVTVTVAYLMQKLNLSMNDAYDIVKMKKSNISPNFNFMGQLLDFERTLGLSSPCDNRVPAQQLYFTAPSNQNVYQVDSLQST
Method in brief: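 Recombinant MKP-3 was expressed from a bacterial plasmid. Phosphatase activity was read from O-methyl fluorescein phosphate hydrolysis in a 25 μL final mixture, incubated 20 or 60 min at ambient temperature. Product fluorescence was read at excitation 485 nm and emission 530 nm. IC50 came from at least six inhibitor concentrations.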

A2780 [4] = assay: Antiproliferative activity against human A2780 cells after 2 days by alamar-blue assay; format: functional, cell-based; conditions: A2780, 48 h
[5] = molecular target: T2, M-phase inducer phosphatase 2; assay: Inhibition of histidine-tagged full length human Cdc25B expressed in Escherichia coli
Method in brief: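 His6-tagged full-length enzyme purified from E. coli on Ni-NTA resin. Substrate is O-methyl fluorescein phosphate. Buffer is 30 mM Tris pH 8.5, 75 mM NaCl, 1 mM EDTA, 0.033% BSA and 1 mM DTT (final). Incubation runs 20 or 60 min at ambient temperature. Fluorescence is read at ex 485 / em 530 nm. IC50 comes from at least six concentrations.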

A2780 [6] = assay: Antiproliferative activity against human A2780 cells assessed as growth inhibition after 2 days by microscopic analysis; format: functional, cell-based

Compound	IC50 [1] [µM]	IC50 [2] [µM]	IC50 [3] [µM]	IC50 (A2780 [4]) [µM]	IC50 [5] [µM]	Activity (A2780 [6])
O=C1C=CC(=O)c2ccccc21 [NAPHTHOQUINONE]	8.45	2.76	19.8	2.3	–	–
O=C1C=CC(=O)C=C1 [BENZOQUINONE]	> 50	> 50	> 50	7.8	–	–
O=C1C2=C(C(=O)c3cc4c(cc31)CCCC4)S(=O)(=O)CCN2	38.7	2.3	> 50	–	–	–
O=C1C2=C(C(=O)c3c(O)cccc31)S(=O)(=O)CCN2	33.8	0.88	> 50	2.1	–	–
O=C1C=CC(=O)c2c(O)ccc(O)c21 [NAPHTHAZALIN]	9.37	1	6.9	–	–	–
O=C1C=CC(=O)c2cc3c(cc21)CCCC3	21.8	9.53	> 50	–	–	–
C[C@@]12CCCc3coc(c31)C(=O)c1cc3c(cc12)C(=O)C1=C(NCCS1(=O)=O)C3=O [ADOCIAQUINONE B]	1.1	0.11	1.53	–	0.08	–
O=C1C2=C(C(=O)c3ccccc31)S(=O)(=O)CCN2	17.8	0.94	42.6	4.3	–	–
CC1=C(NCCO)C(=O)c2ccccc2C1=O	> 50	> 50	> 50	–	–	Active
CC1=CC(=O)c2ccccc2C1=O [MENADIONE]	24	3.38	20.5	2.6	–	–
O=C1C=CC(=O)c2c(O)cccc21 [JUGLONE]	13	1.98	12.4	1.4	–	–
O=C1C=C(NCCO)C(=O)c2ccccc21	> 50	> 50	> 50	64	–	–
CCOC1=CC(=O)C(=O)c2ccccc21	0.82	0.27	1.35	0.37	–	–
O=C1c2ccccc2C(=O)c2ccccc21 [ANTHRAQUINONE]	> 50	9.51	> 50	–	–	–
O=C1c2cc3c(cc2C(=O)C2OC12)CCCC3 (stereo not given)	> 50	22.3	49.9	–	–	–
